Screening data (PubChem BioAssay)
PAD4 inh – PAD4 (human) enzyme inhibition; Q9UM07; recombinant PAD4, RCA probe fluorescence polarization; inhibition, % at 6.36 µM; actives 0.41% (n = 330,000); AID 485272;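 active = percent inhibition above a cutoff equal to the mean of all tested compounds plus 3 SD, cut at about 15% in these data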
Fh CTSL1 inh – blocks F. hepatica cathepsin L1 in PFM18AAP counter-screen. recombinant F. hepatica cathepsin L1, Z-Leu-Arg-MCA fluorescence. inhibition, % at 5.96 µM. actives 0.49% (n = 300,000);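 active = inhibition above the mean of all tested compounds plus 3 SD, set per screening campaign, cut at about 17% in these data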
TDP2 inh – TDP2 (human) inhibition, absorbance primary screen; O95551; recombinant TDP2, T5PNP hydrolysis, p-nitrophenol absorbance 415 nm; inhibition, % at 12.8 µM; actives 0.34% (n = 370,000); AID 720702;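 active = inhibition above the mean of all tested compounds plus 3 SD, set per campaign, cut at about 25% in these data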
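Read-out basis: percent inhibition. System: recombinant human TDP2. Buffer or medium: Mg2+-containing Tris-HCl buffer, pH 7.5. Repeats: single replicate. Timing: reaction 2 h, 37 °C. Benchmarks: high control without enzyme, low control DMSO plus TDP2. Probe or stimulus: 5 mM T5PNP. Doses: 12.8 µM only. Measured by: epi absorbance of p-nitrophenol freed from T5PNP by hydrolysis.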
PRMT1 inh – PRMT1 (human) inhibition, primary screen; Q99873; recombinant PRMT1, activity-based probe fluorescence polarization; inhibition, % at 2.79 µM; actives 1.3% (n = 370,000);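 active = inhibition above about 21% made by adding two undisclosed values, limit read from the data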
Target sequence (Q99873 whole entry, looked up): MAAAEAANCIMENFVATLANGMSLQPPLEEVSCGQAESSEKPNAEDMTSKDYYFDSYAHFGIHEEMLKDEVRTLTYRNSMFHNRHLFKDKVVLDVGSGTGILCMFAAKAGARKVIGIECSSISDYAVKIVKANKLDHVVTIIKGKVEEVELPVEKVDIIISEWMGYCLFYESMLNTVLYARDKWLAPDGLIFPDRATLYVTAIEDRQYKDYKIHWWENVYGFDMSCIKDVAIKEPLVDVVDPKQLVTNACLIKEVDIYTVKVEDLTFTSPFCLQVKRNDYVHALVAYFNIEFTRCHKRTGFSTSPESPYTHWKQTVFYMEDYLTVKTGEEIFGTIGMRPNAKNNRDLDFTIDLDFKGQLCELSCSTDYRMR
GSTO1 inh – blocks human GSTO1 in RBBP9 counter-screen | P78417 | recombinant GSTO1, activity-based probe fluorescence polarization | inhibition, % at 5.96 µM | actives 1.1% (n = 300,000) | AID 1974;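 active = inhibition above the campaign mean inhibition plus 3 SD, cut at about 35% in these data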
Target sequence (P78417 whole entry, looked up): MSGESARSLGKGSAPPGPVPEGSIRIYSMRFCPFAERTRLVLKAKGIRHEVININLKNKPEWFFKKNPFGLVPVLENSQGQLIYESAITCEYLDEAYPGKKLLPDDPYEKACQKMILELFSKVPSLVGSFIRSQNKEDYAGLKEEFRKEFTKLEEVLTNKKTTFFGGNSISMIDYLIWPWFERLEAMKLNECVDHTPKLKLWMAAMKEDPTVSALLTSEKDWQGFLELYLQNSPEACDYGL
GSTO1 confirm – GSTO1 (human) inhibition, confirmation; shares compounds with GSTO1 inh; recombinant GSTO1, probe fluorescence polarization; inhibition, % at 5.96 µM; actives 54% (n = 2,400); AID 2176;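 active = inhibition above the primary screen's cutoff, its mean inhibition plus 3 SD, cut at about 35% in these data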;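 note: loss of polarization as inhibitors block binding of rhodamine sulfonate ester activity probe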
Large screens that a line does not name were inactive (follow-up assays come after a bar, where shown). Sampled rows, rich in hits. Any-hit rate of the full collection: about 2.5%.

Cc1cc(C(=O)NCc2ccco2)c2ccccc2n1	none
Cc1ccc(-n2c(SCC(=O)NN=Cc3c[nH]c4ccccc34)nnc2-c2ccccc2)cc1	none (no result: PAD4 inh, Fh CTSL1 inh, GSTO1 inh)
CC(C)C[C@H]1COc2cccc(F)c2S(=O)(=O)N1C	none (no result: PAD4 inh, Fh CTSL1 inh, GSTO1 inh)
CCOc1cc(CNc2ccc(O)cc2)cc(Br)c1OCc1ccccc1F	GSTO1 inh 80 (no result: TDP2 inh, PRMT1 inh) | GSTO1 confirm inactive
CCN(CC)c1ccc2c(c1)CCCN2	GSTO1 inh 42.1 (no result: TDP2 inh, PRMT1 inh) | GSTO1 confirm inactive
CC(C)c1ccc(S(=O)(=O)/N=C2\C=C(NS(=O)(=O)c3ccccc3)C(=O)c3ccccc32)cc1	TDP2 inh 25.2, GSTO1 inh 78.6 | GSTO1 confirm 75.0
O=C(CN1CCCCCC1)Nc1ccc([N+](=O)[O-])cc1Cl	none
CC(C)N(Cc1ccccc1)S(=O)(=O)c1cccs1	none
Cc1ccc(/C=C2\SC(=S)N(CCC(=O)NNC(=O)c3cccnc3)C2=O)cc1	GSTO1 inh 38.6 | GSTO1 confirm inactive
O=C1/C(=N\S(=O)(=O)c2cccs2)C([n+]2ccc(CCCc3ccccc3)cc2)=C([O-])c2ccccc21	GSTO1 inh 79 | GSTO1 confirm 84
CC[n+]1c(C=C2C=C(C)OC(C)=C2)sc2ccccc21	none (no result: PAD4 inh, Fh CTSL1 inh, GSTO1 inh)
CC(=O)CC[C@H]1CC[C@]2(CCCN(Cc3nccn3C)C2)O1	none (no result: PAD4 inh, Fh CTSL1 inh, GSTO1 inh)
O=C1COc2ccc(C(=O)NCc3ccc4c(c3)OCO4)cc2N1	GSTO1 inh 43.3 | GSTO1 confirm inactive
C=CCN1[C@H](C)COc2cc(N3CCCC3)ccc2S1(=O)=O	none (no result: PAD4 inh, Fh CTSL1 inh, GSTO1 inh)
Oc1ccc(/C=N/Nc2ccc(Cl)nn2)c(O)c1O	PRMT1 inh 58, GSTO1 inh 71 | GSTO1 confirm inactive
Cc1cc(C)nc(N2CCC(C(=O)N(C)CCc3ccccc3)CC2)n1	none (no result: PAD4 inh, Fh CTSL1 inh, GSTO1 inh)
CC(C)(C)c1cc[n+](C2=C([O-])c3ccccc3C(=O)/C2=N\S(=O)(=O)c2ccccc2)cc1	GSTO1 inh 86.5 | GSTO1 confirm 81.0
CC1(OC(=O)CCc2ccccc2)C(=O)C=C2C=C(c3ccc(C#N)cc3)N(C3CCCCC3)C=C2C1=O (stereo unspecified)	GSTO1 inh 44.5 | GSTO1 confirm inactive
COc1cccc(Cn2cc(COC(=O)NCC(C)C)nn2)c1	none (no result: PAD4 inh, Fh CTSL1 inh, GSTO1 inh)
N#CC(C#N)=c1ccc2c(c1)NC1(CCCCC1)N=2	GSTO1 inh 68.0 | GSTO1 confirm 49.5
Cc1nnc2c(SC(C)C)nc3ccccc3n12	GSTO1 inh 41.6 | GSTO1 confirm inactive
COC(=O)C1CN(C2CCCC2)CCS(=O)(=O)N1Cc1ccc(OC)cc1 (stereo unspecified)	none (no result: PAD4 inh, Fh CTSL1 inh, GSTO1 inh)
CCn1c(=O)n2n(c1=O)[C@]1(C=C(C)C2)CN(Cc2ccc(OC)cc2OC)C(NC(=O)c2ccccc2)=N1	none (no result: PAD4 inh, Fh CTSL1 inh, GSTO1 inh)
O=C1CC2(CCCCC2)CC(=O)N1CCc1ccccc1	none (no result: PAD4 inh, Fh CTSL1 inh, GSTO1 inh)
C=CCn1c(O)c(N=NC(=S)Nc2ccccc2C)c2cc(S(=O)(=O)N3CCOCC3)ccc21	GSTO1 inh 42 | GSTO1 confirm inactive
O=C(CSc1ncc(-c2ccccc2)n1C1CCCC1)N1CCc2ccccc21	GSTO1 inh 39.3 | GSTO1 confirm inactive
COc1ccc2nc(N=Nc3ccc(N(C)C)cc3)sc2c1	none (no result: PAD4 inh, Fh CTSL1 inh, GSTO1 inh)
CCCCc1ccc2nc(NC(=O)c3cccs3)sc2c1	none (no result: PAD4 inh, Fh CTSL1 inh, GSTO1 inh)
CCOC(=O)N1CCN(CC(=O)Nc2ccc(F)cc2F)CC1	GSTO1 inh 43 | GSTO1 confirm inactive
CC(C)[n+]1ccn(C2=C([O-])c3ccccc3C(=O)/C2=N\S(=O)(=O)c2ccccc2)c1	GSTO1 inh 61.0 | GSTO1 confirm 56.6
COc1ccc(-c2cc(C(=O)NN=Cc3ccc(C)s3)[nH]n2)cc1	none (no result: PAD4 inh, Fh CTSL1 inh, GSTO1 inh)
CCC(C)NC(=O)C1CCN(S(=O)(=O)c2ccc3[nH]c(=O)oc3c2)CC1 (stereo unspecified)	none (no result: PAD4 inh, Fh CTSL1 inh, GSTO1 inh)
C/C(=N\NC(=O)c1cc(O)cc(O)c1)c1ccc(NC(=O)Cc2ccccc2)cc1	GSTO1 inh 38 | GSTO1 confirm 47
CN1CCC(NC(=O)c2cccc(Oc3ccccc3)c2)CC1	GSTO1 inh 63 | GSTO1 confirm inactive
C[C@@H]1Cc2c(O)c(O)cc(O)c2C(=O)O1	none (no result: TDP2 inh, PRMT1 inh)
O=C1Nc2ccccc2N2CCCC12 (stereo unspecified)	Fh CTSL1 inh 71.0, GSTO1 inh 68.7 (no result: TDP2 inh, PRMT1 inh) | GSTO1 confirm 77.2
Cc1cc[n+](C2=C([O-])c3ccccc3C(=O)/C2=N\S(=O)(=O)c2cccs2)cc1C	Fh CTSL1 inh 26.5, GSTO1 inh 90.3 | GSTO1 confirm 89.7
COCC#Cc1ccc(CC[C@H]2O[C@H]3CC[C@@H](CO)O[C@H]3C[C@H]2n2cc(C3CC3)nn2)cc1	none (no result: PAD4 inh, Fh CTSL1 inh, GSTO1 inh)
Cc1oc2c(c1C(=O)N1CCC(C)CC1)C(=O)c1ccccc1C2=O	GSTO1 inh 40 | GSTO1 confirm inactive
CCCCC[n+]1ccn(C2=C([O-])c3ccccc3C(=O)/C2=N\S(=O)(=O)c2ccccc2)c1	GSTO1 inh 74.7 | GSTO1 confirm 58.7
CC(=O)C1=C(c2ccc(Br)cc2)C(=O)c2ccccc2C1=O	GSTO1 inh 39 | GSTO1 confirm inactive
CC(=O)c1cc(O)c2ccccc2c1O	TDP2 inh 42, PRMT1 inh 45, GSTO1 inh 46 | GSTO1 confirm 39
C[C@@H](NC(=O)C[C@H]1CC[C@H]2[C@@H](COc3ccc(NC(=O)Nc4ccccc4)cc3C(=O)N2C)O1)c1ccccc1	none (no result: PAD4 inh, Fh CTSL1 inh, GSTO1 inh)
O=C(NCCc1ccc(O)c(O)c1)C1COc2ccccc2O1 (stereo unspecified)	GSTO1 inh 55.0 | GSTO1 confirm inactive
COc1ccc(C(CC(=O)c2ccc(O)cc2)S(=O)(=O)c2ccc(C)cc2)cc1 (stereo unspecified)	GSTO1 inh 40 | GSTO1 confirm inactive
Cc1ccc(-n2nc3ccc(N)cc3n2)cc1C	none
Nc1ccc(Oc2ncccn2)cc1	GSTO1 inh 65 | GSTO1 confirm inactive
COc1ccc2c(c1)CN1C(=O)N(C3CCCC3)S(=O)(=O)CC21 (stereo unspecified)	none (no result: PAD4 inh, Fh CTSL1 inh, GSTO1 inh)
Cc1ccc(C2C(C#N)=C(N)N(N(C)C)C3=C2C(=O)CCC3)cc1 (stereo unspecified)	none
CC(C)c1cc2c(c(O)c1O)[C@@]13CCCC(C)(C)C1CC2OC3=O (stereo partly specified)	PRMT1 inh 36.3, GSTO1 inh 40.6 | GSTO1 confirm inactive
O=C(OCC#CCSc1nnc(-c2c[nH]c3ccccc23)o1)c1ccc(F)cc1	none (no result: PAD4 inh, Fh CTSL1 inh, GSTO1 inh)
